≈ marks a conversion by molar mass, not a printed value.
Columns and labels:
[1] = system: HeLa; assay: Effective concentration required to inhibit respiratory synaptial (RSV) virus-induced cytopathicity by 50% in HeLa cell lines; type: functional, cell-based; conditions: Homo sapiens
[2] = system: HeLa; assay: Effective concentration required to inhibit vesicular stomatitis virus (VSV)-induced cytopathicity by 50% in HeLa cell lines; type: functional, cell-based; conditions: Homo sapiens
[3] = system: Vero; assay: Effective concentration required to inhibit reovirus-induced cytopathicity by 50% in Vero cell lines; type: functional, cell-based; conditions: Chlorocebus sabaeus
[4] = system: Vero; assay: Minimum inhibitory concentration required to elicit microscopically visible cell morphology in Vero cell lines; type: functional; conditions: Chlorocebus sabaeus
[5] = system: HeLa; assay: Effective concentration required to inhibit Coxsackie virus B4-induced cytopathicity by 50% in HeLa cell lines; type: functional, cell-based; conditions: Homo sapiens
[6] = system: Vero; assay: Effective concentration required to inhibit respiratory synaptial (RSV) virus-induced cytopathicity by 50% in Vero cell lines; type: functional, cell-based; conditions: Chlorocebus sabaeus
[7] = system: Vero; assay: Effective concentration required to inhibit Punta Toro virus-induced cytopathicity by 50% in Vero cell lines; type: functional, cell-based; conditions: Chlorocebus sabaeus
[8] = system: HeLa; assay: Minimum inhibitory concentration required to elicit microscopically visible cell morphology in HeLa cell lines; type: functional; conditions: Homo sapiens
[9] = system: Vero; assay: Effective concentration required to inhibit parainfluenza-3 virus-induced cytopathicity by 50% in Vero cell lines; type: functional, cell-based; conditions: Chlorocebus sabaeus
[10] = system: Vero; assay: Effective concentration required to inhibit Junin virus-induced cytopathicity by 50% in Vero cell lines; type: functional, cell-based; conditions: Chlorocebus sabaeus
[11] = system: Vero; assay: Effective concentration required to inhibit PuntaToro virus-induced cytopathicity by 50% in Vero cell lines; type: functional, cell-based; conditions: Chlorocebus sabaeus
[12] = system: HEL; assay: Effective concentration required to inhibit cytomegalo virus-induced cytopathicity by 50% in Davis-169 strain HEL cell lines; type: functional, cell-based; conditions: Homo sapiens
[13] = system: HEL; assay: Effective concentration required to inhibit thymidine kinase (TK+) Varicella-Zoster virus-induced cytopathicity by 50% in OKA strain HEL cell lines; type: functional, cell-based; conditions: Homo sapiens
[14] = system: E6SM; assay: Effective concentration required to inhibit Herpes simplex virus-1 (HSV-1) induced cytopathicity by 50% in E6SM cell lines; type: functional, cell-based; conditions: Homo sapiens
[15] = system: Vero; assay: Effective concentration required to inhibit Sindbis virus-induced cytopathicity by 50% in Vero cell lines; type: functional, cell-based; conditions: Chlorocebus sabaeus
[16] = system: HEL; assay: Effective concentration required to inhibit Thymidine kinase deficient (TK-) Varicella-Zoster virus-induced cytopathicity by 50% in 07/01 strain HEL cell lines; type: functional, cell-based; conditions: Homo sapiens
[17] = system: E6SM; assay: Effective concentration required to inhibit Vaccinia virus-induced cytopathicity by 50% in E6SM cell lines; type: functional, cell-based; conditions: Homo sapiens
[18] = system: E6SM; assay: Effective concentration required to inhibit Herpes simplex virus-2 (HSV-2) induced cytopathicity by 50% in E6SM cell lines; type: functional, cell-based; conditions: Homo sapiens
[19] = system: E6SM; assay: Effective concentration required to inhibit Herpes simplex virus-1(HSV-1) / […] kinase deficient (TK-)B2006 / VMW1837 induced cytopathicity by 50% in E6SM cell lines; type: functional, cell-based; conditions: Homo sapiens
[20] = system: E6SM; assay: Minimum inhibitory concentration required to elicit microscopically visible cell morphology in E6SM cell lines; type: functional; conditions: Homo sapiens
[21] = system: HEL; assay: Minimum inhibitory concentration required to elicit microscopically visible cell morphology in HEL cell lines; type: functional; conditions: Homo sapiens
[22] = biological target: T1, Adenosylhomocysteinase (Homo sapiens, UniProt P23526)
Target sequence in this assay (P23526 2-432 limits assumed): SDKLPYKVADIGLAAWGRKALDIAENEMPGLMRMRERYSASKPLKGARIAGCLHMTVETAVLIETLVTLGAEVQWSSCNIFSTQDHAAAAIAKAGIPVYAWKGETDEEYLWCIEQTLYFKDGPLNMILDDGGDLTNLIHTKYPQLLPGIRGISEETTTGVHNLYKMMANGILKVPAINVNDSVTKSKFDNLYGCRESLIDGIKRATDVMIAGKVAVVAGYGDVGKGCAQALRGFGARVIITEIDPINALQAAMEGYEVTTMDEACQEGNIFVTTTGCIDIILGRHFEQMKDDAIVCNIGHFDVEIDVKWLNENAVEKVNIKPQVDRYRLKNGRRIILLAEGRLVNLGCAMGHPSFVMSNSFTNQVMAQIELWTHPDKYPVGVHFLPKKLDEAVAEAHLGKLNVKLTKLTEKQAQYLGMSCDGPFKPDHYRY

[23] = biological target: T1, Adenosylhomocysteinase; remark: listed apart in the source
Target sequence in this assay (P23526 2-432 limits assumed): as above

[24] = system: HeLa; assay: Effective concentration required to inhibit respiratory synaptial(RSV) virus-induced cytopathicity by 50% in HeLa cell lines; type: functional, cell-based; conditions: Homo sapiens
[25] = biological target: T1, Adenosylhomocysteinase; remark: listed apart in the source
Target sequence in this assay (P23526 2-432 limits assumed): as above

[26] = system: HEL; assay: Effective concentration required to inhibit Thymidine kinase deficient (TK-) Varicella-Zoster virus-induced cytopathicity by 50% in YS/R strain HEL cell lines; type: functional, cell-based; conditions: Homo sapiens
[27] = system: HEL; assay: Effective concentration required to inhibit thymidine kinase (TK+) Varicella-Zoster virus-induced cytopathicity by 50% in YS strain HEL cell lines; type: functional, cell-based; conditions: Homo sapiens
[28] = system: Vero; assay: Effective concentration required to inhibit Tacaribe virus-induced cytopathicity by 50% Vero cell lines; type: functional, cell-based; conditions: Chlorocebus sabaeus
[29] = half life of enzyme inactivation at 15 uM; type: functional
Outline: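 Recombinant human placental AdoHcy hydrolase was preincubated with inhibitor (5-40 µM range) in assay buffer at 37 °C. Residual activity was read at set times in the synthetic direction: [8-14C]-AdoHcy formation from 10 µM [8-14C]-Ado plus 5 mM D,L-Hcy, in 20 mM K phosphate pH 7.5, 1 mg/mL BSA, 1 mM EDTA, for 10 min at 37 °C. HCl stopped the reaction, and products were separated on Cellex P.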

[30] = biological target: T1, Adenosylhomocysteinase; assay: Inhibition of purified recombinant human placental S-adenosyl-homocysteine hydrolase
Outline: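 Enzyme preincubated at 37 °C in assay buffer with inactivator (5-40 µM). Residual activity was read over time in the synthetic direction from the formation of [8-14C]-AdoHcy, using 10 µM [8-14C]-Ado, 5 mM D,L-Hcy, 20 mM potassium phosphate pH 7.5, 1 mg/mL BSA and 1 mM EDTA, 10 min at 37 °C. Reaction stopped with HCl; Ado/AdoHcy separated on Cellex P.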
Target sequence in this assay (P23526 whole entry): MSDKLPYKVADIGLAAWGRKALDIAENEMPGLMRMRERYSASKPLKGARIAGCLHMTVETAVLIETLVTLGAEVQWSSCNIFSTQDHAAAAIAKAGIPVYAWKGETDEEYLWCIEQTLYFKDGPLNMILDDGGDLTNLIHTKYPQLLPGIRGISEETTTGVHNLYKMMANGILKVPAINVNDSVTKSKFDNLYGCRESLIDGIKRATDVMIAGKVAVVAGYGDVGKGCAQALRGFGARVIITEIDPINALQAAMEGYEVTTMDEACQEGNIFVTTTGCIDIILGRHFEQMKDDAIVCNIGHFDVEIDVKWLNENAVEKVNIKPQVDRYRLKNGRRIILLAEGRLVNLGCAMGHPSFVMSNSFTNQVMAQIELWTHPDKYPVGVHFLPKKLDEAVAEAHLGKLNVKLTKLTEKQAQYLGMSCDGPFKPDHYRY

[31] = system: HEL; assay: Effective concentration required to inhibit cytomegalo virus-induced cytopathicity by 50% in AD-169 strain HEL cell lines; type: functional, cell-based; conditions: Homo sapiens
[32] = system: E6SM; assay: Effective concentration required to inhibit vesicular stomatitis virus(VSV) -induced cytopathicity by 50% in E6SM cell lines; type: functional, cell-based; conditions: Homo sapiens
[33] = system: HEL; assay: Effective concentration required to inhibit cytomegalo virus(CMV) -induced cytopathicity by 50% in AD-169 strain HEL cell lines; type: functional, cell-based; conditions: Homo sapiens

Compound | EC50 [2] [µM] | EC50 [3] [µM] | EC50 [5] [µM] | EC50 [6] [µM] | MIC [8] [µM] | EC50 [9] [µM] | EC50 [11] [µM] | EC50 [12] [µM] | EC50 [13] [µM] | EC50 [14] [µM] | EC50 [16] [µM] | EC50 [17] [µM] | EC50 [18] [µM] | EC50 [19] [µM] | MIC [20] [µM] | MIC [21] [µM] | EC50 [24] [µM] | EC50 [26] [µM] | EC50 [27] [µM] | EC50 [32] [µM] | other results
Nc1ncnc2c1ncn2C[C@H](O)CO [(S)-DHPA] | 230 | 45 | 230 | > 2000 | > 2000 | 230 |  |  |  |  |  |  |  |  |  |  |  |  |  |  | EC50 [1]: 2000 µM; MIC [4]: > 2000 µM; EC50 [7]: > 2000 µM
CC#CSC[C@H]1OC(n2cnc3c(N)ncnc32)[C@H](O)[C@@H]1O (stereo partly drawn) | > 1240 | > 120 | > 120 | > 1240 | > 1240 | > 120 | > 120 | > 200 | > 200 | 250 | 200 | 49 | 620 | > 250 | 1240 (≈ 398 µg/mL) | > 200 | > 250 | 200 | > 200 | > 250 | EC50 [10]: > 200 µM; EC50 [15]: > 40 µM; NADH content [22]: 0.32; NAD+ content [23]: 0.68; K inact [25]: 0.062 min⁻¹; EC50 [28]: > 200 µM; T1/2 [29]: 7 min; Ki [30]: 16 µM; EC50 [31]: > 200 µM
C=C=CSC[C@H]1OC(n2cnc3c(N)ncnc32)[C@H](O)[C@@H]1O (stereo partly drawn) | > 250 | > 380 | > 600 | > 250 | 1240 (≈ 398 µg/mL) | > 620 | > 620 | > 200 | > 200 | 250 | 87 | 1.9 | > 250 | 150 | 1240 (≈ 398 µg/mL) | > 200 | > 250 | > 200 | > 200 | > 250 | EC50 [10]: > 200 µM; EC50 [15]: > 200 µM; NADH content [22]: 0.3; NAD+ content [23]: 0.7; K inact [25]: 0.12 min⁻¹; EC50 [28]: > 200 µM; T1/2 [29]: 7 min; Ki [30]: 16 µM; EC50 [31]: > 200 µM
C#CCSC[C@H]1OC(n2cnc3c(N)ncnc32)[C@H](O)[C@@H]1O (stereo partly drawn) | > 250 | > 120 | > 120 | > 250 | 1240 (≈ 398 µg/mL) | > 120 | > 120 | > 200 | > 200 | > 250 | 154 | > 250 | > 250 | > 250 | 1240 (≈ 398 µg/mL) | > 200 | > 250 | 126 | > 200 | > 250 | EC50 [10]: > 200 µM; EC50 [15]: > 40 µM; NADH content [22]: 1; NAD+ content [23]: 0; K inact [25]: 0.0074 min⁻¹; EC50 [33]: > 200 µM; EC50 [28]: > 200 µM; T1/2 [29]: 19 min; Ki [30]: 45 µM
Nc1nc2c(ncn2COCCO)c(=O)[nH]1 [ACYCLOVIR] |  |  |  |  |  |  |  |  | 4.53 |  | 41 |  |  |  |  | > 150 |  | 63 | 4.09 |  | 
NC(=O)c1ncn([C@@H]2O[C@H](CO)[C@@H](O)[C@H]2O)n1 [RIBAVIRIN] | 1000 | 40 | > 320 | > 1600 | > 1600 | 196 | 40 |  |  | 320 |  | 65 | 320 | 0.005 | > 1600 |  | 1.5 |  |  | 40 | 
Nc1nc2c(ncn2COC(CO)CO)c(=O)[nH]1 [GANCICLOVIR] | > 100 |  |  |  |  |  |  | 11.8 |  | 0.0012 |  | > 100 | 0.0012 |  | > 1600 | > 150 |  |  |  |  | EC50 [31]: 7.8 µM
